≈ marks a conversion by molar mass, not a printed value.
What was measured:
[1] = Cytotoxicity against human mock-infected MT4 cells after 4 days by MTT assay; type: cell-based
Outline: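 Mock-infected MT-4 cells were grown in HEPES-buffered RPMI-1640 with 10% heat-inactivated FCS and subcultured every 3–4 d. Viability was read by MTT at 7.5 mg/ml for 1 h at 37 °C, with formazan dissolved in acidified Triton X-100/isopropanol and read at A540 minus A690. CC50 is the concentration lowering OD540 of the mock-infected control by 50%.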

[2] = system: Human immunodeficiency virus 1; assay: Antiviral activity against wild type HIV1 infected in human MT4 cells assessed as protection against virus-induced cytopathogenicity after 5 days by MTT assay; conditions: Human immunodeficiency virus 1, MT4, 120 h

Row | SMILES | CC50 at 96 h [1] | EC50 [2]
1 | Cc1ccc2oc(=O)cc(CC(=O)Nc3nc4cc(Cl)c(F)cc4s3)c2c1 | > 12 µg/mL | 12 µg/mL (≈ 29.8 µM)
2 | Cc1ccc2oc(=O)cc(CC(=O)Nc3nc4ccc(Cl)cc4s3)c2c1 | > 27 µg/mL | 27 µg/mL (≈ 70.2 µM)
3 | Cc1ccc2c(CC(=O)Nc3nc4ccc(F)cc4s3)cc(=O)oc2c1 | > 44 µg/mL | 44 µg/mL (≈ 119 µM)
4 | Cc1ccc2oc(=O)cc(CC(=O)Nc3nc4ccc(F)cc4s3)c2c1 | > 20 µg/mL | 20 µg/mL (≈ 54.3 µM)
5 | O=C(Cc1cc(=O)oc2cc(O)ccc12)Nc1nc2ccc(Cl)cc2s1 | > 7 µg/mL | 7 µg/mL (≈ 18.1 µM)
6 | Cc1ccc2c(CC(=O)Nc3nc4ccc(Cl)cc4s3)cc(=O)oc2c1 | > 44 µg/mL | 44 µg/mL (≈ 114 µM)
7 | Cc1cccc2c(CC(=O)Nc3nc4cc(Cl)c(F)cc4s3)cc(=O)oc12 | > 58 µg/mL | 58 µg/mL (≈ 144 µM)
8 | Cc1cccc2c(CC(=O)Nc3nc4ccc(F)cc4s3)cc(=O)oc12 | > 100 µg/mL | 100 µg/mL (≈ 271 µM)
9 | Cc1cc(C)c2oc(=O)cc(CC(=O)Nc3nc4ccc([N+](=O)[O-])cc4s3)c2c1 | > 100 µg/mL | 100 µg/mL (≈ 244 µM)
10 | COc1ccc2nc(NC(=O)Cc3cc(=O)oc4ccc5ccccc5c34)sc2c1 | > 100 µg/mL | 100 µg/mL (≈ 240 µM)
11 | Cc1cccc2c(CC(=O)Nc3nc4ccc([N+](=O)[O-])cc4s3)cc(=O)oc12 | > 12 µg/mL | 12 µg/mL (≈ 30.3 µM)
12 | O=C(Cc1cc(=O)oc2cc(O)ccc12)Nc1nc2ccc(F)cc2s1 | > 21 µg/mL | 21 µg/mL (≈ 56.7 µM)
13 | Cc1ccc2c(CC(=O)Nc3nc4ccc([N+](=O)[O-])cc4s3)cc(=O)oc2c1C | > 9 µg/mL | 9 µg/mL (≈ 22 µM)
14 | O=C(Cc1cc(=O)oc2cc(O)ccc12)Nc1nc2ccc([N+](=O)[O-])cc2s1 | > 8 µg/mL | 8 µg/mL (≈ 20.1 µM)
15 | COc1ccc2nc(NC(=O)Cc3cc(=O)oc4c3ccc3ccccc34)sc2c1 | > 100 µg/mL | 100 µg/mL (≈ 240 µM)
16 | Cc1ccc2oc(=O)cc(CC(=O)Nc3nc4ccc([N+](=O)[O-])cc4s3)c2c1 | > 32 µg/mL | 32 µg/mL (≈ 80.9 µM)
17 | O=C(Cc1cc(=O)oc2cc(O)ccc12)Nc1nc2cc(Cl)c(F)cc2s1 | > 100 µg/mL | 100 µg/mL (≈ 247 µM)
18 | Cc1cccc2c(CC(=O)Nc3nc4ccc(Cl)cc4s3)cc(=O)oc12 | > 21 µg/mL | 21 µg/mL (≈ 54.6 µM)
19 | Cc1ccc2c(CC(=O)Nc3nc4cc(Cl)c(F)cc4s3)cc(=O)oc2c1C | > 97 µg/mL | 97 µg/mL (≈ 233 µM)
20 | Cc1ccc2c(CC(=O)Nc3nc4cc(Cl)c(F)cc4s3)cc(=O)oc2c1 | > 17 µg/mL | 17 µg/mL (≈ 42.2 µM)
21 | Cc1ccc2c(CC(=O)Nc3nc4ccc([N+](=O)[O-])cc4s3)cc(=O)oc2c1 | > 49 µg/mL | 49 µg/mL (≈ 124 µM)
22 | Cc1cn([C@H]2C[C@H](N=[N+]=[N-])[C@@H](CO)O2)c(=O)[nH]c1=O [ZIDOVUDINE] | 65.4 µg/mL (≈ 245 µM) | 0.0012 µg/mL (≈ 0.00449 µM)
23 | Cc1cc(C)c2oc(=O)cc(CC(=O)Nc3nc4ccc(Cl)cc4s3)c2c1 | > 65 µg/mL | 65 µg/mL (≈ 163 µM)
24 | Cc1ccc2c(CC(=O)Nc3nc4ccc(Cl)cc4s3)cc(=O)oc2c1C | > 60 µg/mL | 60 µg/mL (≈ 150 µM)
25 | Cc1ccc2c(CC(=O)Nc3nc4ccc(F)cc4s3)cc(=O)oc2c1C | > 24 µg/mL | 24 µg/mL (≈ 62.8 µM)
26 | Cc1cc(C)c2oc(=O)cc(CC(=O)Nc3nc4ccc(F)cc4s3)c2c1 | > 38 µg/mL | 38 µg/mL (≈ 99.4 µM)
27 | Cc1cc(C)c2oc(=O)cc(CC(=O)Nc3nc4cc(Cl)c(F)cc4s3)c2c1 | > 16 µg/mL | 16 µg/mL (≈ 38.4 µM)
